Drawing on ChEMBL document CHEMBL1147748, “Overlapping, nonidentical binding sites of different classes of nonpeptide antagonists for the human gonadotropin-releasing hormone receptor” (J Med Chem, 2006), this text covers IC50 for two compounds.

Test [1] addresses Gonadotropin-releasing hormone receptor (Homo sapiens, UniProt P30968, Y284L). Nature of the test: Displacement of [125I]-His5, D-Tyr6]GnRH from mutant GnRHR, GnRHR Y284L.
Test [2] deals with Gonadotropin-releasing hormone receptor (Homo sapiens, UniProt P30968, Y284F). The test can be described thus: Displacement of [125I]-His5, D-Tyr6]GnRH from mutant GnRHR, GnRHR Y284F. On the technique in general: Displacement assays read how much labelled ligand stays bound in the presence of the test substance.
Test [3] has as its target Gonadotropin-releasing hormone receptor (Homo sapiens, UniProt P30968, Q208D). Nature of the test: Displacement of [125I]-His5, D-Tyr6]GnRH from mutant GnRHR, GnRHR Q208D.
The target in test [4] is Gonadotropin-releasing hormone receptor (Homo sapiens, UniProt P30968, Q208E). Nature of the test: Displacement of [125I]-His5, D-Tyr6]GnRH from mutant GnRHR, GnRHR Q208E.
The target in test [5] is Gonadotropin-releasing hormone receptor (Homo sapiens, UniProt P30968, H182A). The test can be described thus: Displacement of [125I]-His5, D-Tyr6]GnRH from mutant GnRHR, GnRHR H182A. The essentials: (§1)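 Human GnRH-R (wild type or site-directed point mutant) was transiently expressed in COS-7 cells by electroporation, with cells cultured 36-48 h before membranes were prepared. Membranes (5-20 µg per point) were incubated 2 h at room temperature with 0.3 nM tracer and varying competitor in HEPES pH 7.5, 150 mM NaCl, 0.1% BSA, then filtered and counted.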

Test [6] has as its target Gonadotropin-releasing hormone receptor (Homo sapiens, UniProt P30968, N315D). Nature of the test: Displacement of [125I]-His5, D-Tyr6]GnRH from mutant GnRHR, GnRHR N315D. The essentials: as §1
Test [7] addresses Gonadotropin-releasing hormone receptor (Homo sapiens, UniProt P30968, N305A). The test can be described thus: Displacement of [125I]-His5, D-Tyr6]GnRH from mutant GnRHR, GnRHR N305A. An outline of the steps: as §1
Test [8] deals with Gonadotropin-releasing hormone receptor (Homo sapiens, UniProt P30968, K121A). Nature of the test: Displacement of [125I]-His5, D-Tyr6]GnRH from mutant GnRHR, GnRHR K121A. The essentials:
as §1

Test [9] deals with Gonadotropin-releasing hormone receptor (Homo sapiens, UniProt P30968, D302A). Nature of the test: Displacement of [125I]-His5, D-Tyr6]GnRH from mutant GnRHR, GnRHR D302A. The essentials: as §1
For test [10], the target named is Gonadotropin-releasing hormone receptor (Homo sapiens, UniProt P30968). Nature of the test: Displacement of [125I]-His5, D-Tyr6]GnRH from human wild type GnRHR. An outline of the steps:
as §1

Test [11] has as its target Gonadotropin-releasing hormone receptor (Homo sapiens, UniProt P30968, M24T). The test can be described thus: Displacement of [125I]-His5, D-Tyr6]GnRH from mutant GnRHR, GnRHR M24T. The essentials:
as §1

Chain of Gonadotropin-releasing hormone receptor (Homo sapiens, UniProt P30968, N315D) (P30968 whole entry N315D): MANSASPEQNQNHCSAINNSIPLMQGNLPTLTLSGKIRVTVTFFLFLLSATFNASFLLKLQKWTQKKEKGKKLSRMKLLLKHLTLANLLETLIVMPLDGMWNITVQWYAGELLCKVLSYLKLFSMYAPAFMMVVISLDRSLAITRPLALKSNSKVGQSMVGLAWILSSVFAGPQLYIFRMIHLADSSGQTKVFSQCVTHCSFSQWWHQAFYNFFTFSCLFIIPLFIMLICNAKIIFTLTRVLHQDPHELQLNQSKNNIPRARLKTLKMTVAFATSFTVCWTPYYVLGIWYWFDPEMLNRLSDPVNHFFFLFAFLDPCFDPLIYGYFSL
Chain of Gonadotropin-releasing hormone receptor (Homo sapiens, UniProt P30968, Y284L) (P30968 whole entry Y284L): as the sequence (P30968 whole entry N315D) above, with Y284L, D315N counted along it
Chain of Gonadotropin-releasing hormone receptor (Homo sapiens, UniProt P30968, N305A) (P30968 whole entry N305A): as the sequence (P30968 whole entry N315D) above, with N305A, D315N counted along it
Chain of Gonadotropin-releasing hormone receptor (Homo sapiens, UniProt P30968, M24T) (P30968 whole entry M24T): as the sequence (P30968 whole entry N315D) above, with M24T, D315N counted along it
Chain of Gonadotropin-releasing hormone receptor (Homo sapiens, UniProt P30968, D302A) (P30968 whole entry D302A): as the sequence (P30968 whole entry N315D) above, with D302A, D315N counted along it
Chain of Gonadotropin-releasing hormone receptor (Homo sapiens, UniProt P30968, K121A) (P30968 whole entry K121A): as the sequence (P30968 whole entry N315D) above, with K121A, D315N counted along it
Chain of Gonadotropin-releasing hormone receptor (Homo sapiens, UniProt P30968, Y284F) (P30968 whole entry Y284F): as the sequence (P30968 whole entry N315D) above, with Y284F, D315N counted along it
Chain of Gonadotropin-releasing hormone receptor (Homo sapiens, UniProt P30968, Q208E) (P30968 whole entry Q208E): as the sequence (P30968 whole entry N315D) above, with Q208E, D315N counted along it
Chain of Gonadotropin-releasing hormone receptor (Homo sapiens, UniProt P30968, H182A) (P30968 whole entry H182A): as the sequence (P30968 whole entry N315D) above, with H182A, D315N counted along it
Chain of Gonadotropin-releasing hormone receptor (Homo sapiens, UniProt P30968, Q208D) (P30968 whole entry Q208D): as the sequence (P30968 whole entry N315D) above, with Q208D, D315N counted along it
Chain of Gonadotropin-releasing hormone receptor (Homo sapiens, UniProt P30968) (P30968 whole entry): as the sequence (P30968 whole entry N315D) above, with D315N counted along it

As a reminder, the IC50 is the concentration at which inhibition is half-maximal. Higher therefore signals weaker potency in that assay. On to `COc1c(C)cc(-c2[nH]c3ccc(C(C)(C)C(=O)N(CC(C)C)CC(C)C)cc3c2[C@H](C)CNCCc2ccccc2)cc1C`, for which the IC50 in [1] is 277 nM; in test [2], 28.8 nM; in test [3] it was 16.2 nM; in test [4], 6 nM; in test [5], 3.7 nM; in test [6], 49.3 nM. Moreover, the IC50 stood at 3.7 nM in [7]; 82.3 nM in test [8]; 11 nM in [9]; 17.7 nM in test [10]; 57.1 nM in [11].

Take `CC(C)C[C@H](NC(=O)[C@@H](Cc1ccc(O)cc1)NC(=O)[C@H](Cc1c[nH]cn1)NC(=O)[C@H](CO)NC(=O)[C@H](Cc1c[nH]c2ccccc12)NC(=O)[C@H](Cc1c[nH]cn1)NC(=O)[C@@H]1CCC(=O)N1)C(=O)N[C@@H](CCCN=C(N)N)C(=O)N1CCC[C@H]1C(=O)NCC(N)=O`: the IC50 stood at 186 nM in test [1]; 2.8 nM in [2]; 10.1 nM in test [3]; 15 nM in test [4]; 6.6 nM in test [5]; 1.5 nM in test [6]. Moreover, the IC50 stood at 12.7 nM in test [7]; 267 nM in test [8]; 42.2 nM in test [9]; 8.1 nM in test [10]; 4.9 nM in [11].
